Source: paper PMC11609979 (Chemical Science, 2024)
Each block holds one compound with its values, some of them ahead of it.

Key:
[1] = tested on: A549 cells; assay: Seahorse MitoStress Test; assay type: cell-based; details: for Lowest concentration for inhibition of OCR, Dark: 1 h incubation, no irradiation
How it was run: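 OCR/ECAR were measured by extracellular flux with sequential oligomycin, FCCP, then rotenone/antimycin A. Basal, maximal and non-mitochondrial respiration were derived. OCR IC50 was taken from maximal respiration. The phenotype map plots basal versus stressed states.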

[2] = cited from earlier work
[3] = tested on: A549 cells; assay: Seahorse Glycolytic Rate Test; assay type: cell-based; details: irradiation with red light 660 nm
How it was run: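 A549 cells were incubated 1 h with test compound, kept dark or irradiated. Irradiation used indigo 450 nm light (485 mW cm^-2) or red 660 nm light (16 mW cm^-2). Concentrations were chosen from light/dark cytotoxicity to keep cells viable. Glycolysis was blocked by 2-deoxyglucose injection, then non-glycolytic acidification was measured. Mitochondrial acidification was also read out.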

[4] = tested on: A549 cells; assay: Cell cytotoxicity; assay type: cell-based; details: Homo sapiens, A549, 72 h, read-out: IC50 (±St. Dev.) Light
How it was run: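 A549 cells were exposed to test compound and viability was read 72 h after treatment. Dark samples were protected from light. IC50 was taken from dose–response curves, n = 3.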

Structure (SMILES): N.N.[Cl][Pt][Cl] [Cisplatin]
Lowest concentration for inhibition of OCR, Dark ([1]; A549 cells): >20 µM

IC50 ([1]; Homo sapiens, A549, read-out: OCR IC50 (from maximal respiration dose-response)): 1200 nM
Structure (SMILES): CCCCCCOC(C)c1c(C)c2cc3nc(c4c5[nH]c(cc6nc(cc1[nH]2)C(C)=C6CC)c(C)c5C(=O)C4)[C@@H](CCC(=O)O)[C@@H]3C (stereo partly shown) [HPPH, 2-(1-hexyloxyethyl)-2-devinylpyropheophorbide-a]
log P [2]: ~6.0 | Concentration with PER showing no glycolytic activity [3]: 10 µM | Cellular respiration in the absence of light ([1]; A549 cells, 1 h, dark, Fig. 3A and C): unaffected | Lowest concentration for inhibition of OCR, Dark ([1]; A549 cells): 3 µM | Cellular respiration following irradiation ([1]; A549 cells, indigo light for 3, red light (660 nm) for HPPH, Fig. 3B and D): marked concentration-dependent decrease | Fold lower than the IC50 for cytotoxicity (quiescent phenotype concentration) ([1]; A549 cells, red light): 10 fold | Concentration inducing the quiescent phenotype ([1]; A549 cells, red light, Fig. S10): 0.37 µM | IC50 [4]: 3700 nM
